Assay results as given in ChEMBL document CHEMBL3232832, “Derivatives of dibenzothiophene for positron emission tomography imaging of α7-nicotinic acetylcholine receptors” (J Med Chem, 2013).

Legend:
[1] = Selectivity ratio of Ki for alpha4beta2 nAChR (unknown origin) to Ki for rat cortical membrane alpha7 nAChR
[2] = Selectivity ratio of Ki for human 5HT3 receptor to Ki for rat cortical membrane alpha7 nAChR
Nucleic Acid [3] = experiment: Ratio of drug uptake in cortex to cerebellum in CD-1 mouse at 0.67 MBq after 5 to 120 mins; assay type: ADME; details: in vivo
[4] = Ratio of drug uptake in cortex to cerebellum in mouse; assay type: ADME, organism-based; details: in vivo
[5] = target: T1, Neuronal acetylcholine receptor subunit alpha-7 (Rattus norvegicus, UniProt Q05941); experiment: Displacement of [125I]alpha-bungarotoxin from Sprague-Dawley rat brain alpha7-nAChR after 3 hrs
T1 sequence (Q05941 whole entry): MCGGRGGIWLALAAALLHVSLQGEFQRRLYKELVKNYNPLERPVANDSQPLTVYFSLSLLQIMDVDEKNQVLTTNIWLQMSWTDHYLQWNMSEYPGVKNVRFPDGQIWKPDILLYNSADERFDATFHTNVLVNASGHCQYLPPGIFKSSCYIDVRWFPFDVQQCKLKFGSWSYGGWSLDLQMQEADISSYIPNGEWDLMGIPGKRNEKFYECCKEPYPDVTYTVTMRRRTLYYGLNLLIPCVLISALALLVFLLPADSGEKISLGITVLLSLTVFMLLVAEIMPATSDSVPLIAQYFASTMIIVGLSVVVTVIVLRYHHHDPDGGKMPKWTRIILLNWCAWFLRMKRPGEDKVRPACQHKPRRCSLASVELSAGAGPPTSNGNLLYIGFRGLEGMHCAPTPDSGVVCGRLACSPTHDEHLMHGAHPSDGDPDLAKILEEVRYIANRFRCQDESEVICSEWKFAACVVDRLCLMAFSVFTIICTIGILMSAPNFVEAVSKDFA

Nucleic Acid [6] = experiment: Ratio of drug uptake in cortex to cerebellum in CD-1 mouse by gamma-counting analysis; assay type: ADME, tissue-based; details: in vivo
[7] = target: Neuronal acetylcholine receptor subunit alpha-7 (Homo sapiens, UniProt P36544); experiment: Binding affinity to alpha7 nAChR (unknown origin)
Sequence of Neuronal acetylcholine receptor subunit alpha-7 (Homo sapiens, UniProt P36544) (P36544 whole entry): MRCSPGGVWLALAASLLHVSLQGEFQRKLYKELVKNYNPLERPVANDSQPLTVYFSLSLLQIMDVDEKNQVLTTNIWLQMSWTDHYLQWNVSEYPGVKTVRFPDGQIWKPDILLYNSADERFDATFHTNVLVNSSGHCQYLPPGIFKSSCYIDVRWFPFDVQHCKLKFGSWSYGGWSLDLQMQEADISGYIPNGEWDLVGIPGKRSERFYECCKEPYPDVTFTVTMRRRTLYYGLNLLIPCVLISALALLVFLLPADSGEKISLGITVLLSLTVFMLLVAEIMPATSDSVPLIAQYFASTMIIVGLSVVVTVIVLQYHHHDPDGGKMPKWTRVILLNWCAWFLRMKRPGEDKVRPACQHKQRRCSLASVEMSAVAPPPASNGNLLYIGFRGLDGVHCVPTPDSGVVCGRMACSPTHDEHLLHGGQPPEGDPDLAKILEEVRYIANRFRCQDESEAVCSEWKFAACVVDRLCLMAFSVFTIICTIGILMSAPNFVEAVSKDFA

[8] = target: T1, Neuronal acetylcholine receptor subunit alpha-7; experiment: Binding affinity to rat brain alpha7 nAChR
[9] = target: T1, Neuronal acetylcholine receptor subunit alpha-7; experiment: Displacement of [125I]-alpha-BTX from rat alpha7-nAChR after 2 hrs by scintillation counting analysis
[10] = target: T1, Neuronal acetylcholine receptor subunit alpha-7; experiment: Displacement of [125I]alpha-bungarotoxin from rat cortical membrane alpha7-nAChR after 150 mins by gamma-counting analysis
Nucleic Acid [11] = experiment: Ratio of drug uptake in cortex to cerebellum in Danish Landrace pig; assay type: ADME, tissue-based, Sus scrofa; details: in vivo
Nucleic Acid [12] = experiment: Ratio of drug uptake in cortex to cerebellum in pig; assay type: ADME, tissue-based, Sus scrofa; details: in vivo
Cerebellum [13] = experiment: Ratio of clearance in CD-1 mouse cerebellum to clearance in CD-1 mouse other brain tissues at 70 uCi, iv followed by compound washout after 90 mins by gamma-counting analysis; assay type: ADME, organism-based; details: in vivo, 1.5 h
Method in brief: (§1)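 CD-1 mouse baseline biodistribution after i.v. [18F]radioligand (70 µCi, 8000–12000 mCi/µmol, in 0.2 mL saline), three mice per time point to 90 min. Regional gamma-counting gave %ID/g, and each region was expressed as a ratio to cerebellum.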

[14] = Drug uptake in CD-1 mouse frontal cortex at 70 uCi, iv followed by compound washout by gamma-counting analysis; assay type: ADME, organism-based; details: in vivo
Method in brief: (§2)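 Male CD-1 mice (25–30 g), three per time point. [18F] radiotracer (70 µCi, SA 8000–12000 mCi/µmol, in 0.2 mL saline) given by tail vein. Killed at several times up to 90 min. Dissected regions weighed and gamma counted against injectate standards, giving %ID/g.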

Striatum = experiment: Drug uptake in CD-1 mouse striatum at 70 uCi, iv followed by compound washout by gamma-counting analysis; assay type: ADME, organism-based; details: in vivo
Method in brief: (§3)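 Male CD-1 mice (25–30 g) given [18F]radioligand i.v. into a lateral tail vein (70 µCi, 8000–12000 mCi/µmol, in 0.2 mL saline). Killed by cervical dislocation at various times, three per time point. Brains dissected on ice; regions weighed and gamma-counted with injectate standards. Result as %ID/g.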

[15] = Drug uptake in CD-1 mouse superior and inferior colliculus at 70 uCi, iv followed by compound washout by gamma-counting analysis; assay type: ADME, organism-based; details: in vivo; method in brief: as §3
Mus musculus [16] = experiment: Toxicity in CD-1 mouse assessed as change in behavioral activity at 0.07 mCi, iv after 90 mins in presence of 7-(1,4-Diazabicyclo[3.2.2]nonan-4-yl)-2-fluorodibenzo[b,d]-thiophene 5,5-Dioxide; assay type: organism-based; details: in vivo, 1.5 h
Method in brief: (§4)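 CD-1 mice observed for behavioral and locomotor changes during self-blockade studies. [18F]tracer (0.07 mCi, i.v.) was co-injected with the non-radioactive ligand at 0.3 or 0.2 mg/kg i.v., dissolved in saline at pH 5.5. Brains were harvested at 90 min.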

Hippocampus [17] = experiment: Drug uptake in CD-1 mouse hippocampus at 0.07 mCi, iv after 90 mins in presence of 3-(1,4-Diazabicyclo[3.2.2]nonan-4-yl)dibenzo[b,d]-thiophene 5,5-dioxide; assay type: ADME, organism-based; details: in vivo, 1.5 h
Thalamus = experiment: Drug uptake in CD-1 mouse thalamus at 70 uCi, iv followed by compound washout by gamma-counting analysis; assay type: ADME, organism-based; details: in vivo; method in brief: as §3
Mus musculus [18] = experiment: Toxicity in CD-1 mouse assessed as change in locomotor activity at 0.07 mCi, iv after 90 mins in presence of 7-(1,4-Diazabicyclo[3.2.2]nonan-4-yl)-2-fluorodibenzo[b,d]-thiophene 5,5-Dioxide; assay type: organism-based; details: in vivo, 1.5 h; method in brief: as §4
Cerebellum [19] = experiment: Drug uptake in CD-1 mouse colliculus at 0.07 mCi, iv after 90 mins relative to drug uptake in CD-1 mouse cerebellum; assay type: ADME, organism-based; details: in vivo, 1.5 h
Hippocampus [20] = experiment: Drug uptake in CD-1 mouse hippocampus at 70 uCi, iv followed by compound washout by gamma-counting analysis; assay type: ADME, organism-based; details: in vivo; method in brief: as §2
Nucleic Acid [21] = experiment: Ratio of drug uptake from cortex to cerebellum in CD-1 mouse after 90 mins; assay type: ADME, tissue-based; details: 1.5 h
Cerebellum [22] = experiment: Drug uptake in CD-1 mouse cerebellum at 0.07 mCi, iv after 90 mins in presence of 3-(1,4-Diazabicyclo[3.2.2]nonan-4-yl)dibenzo[b,d]-thiophene 5,5-dioxide; assay type: ADME, organism-based; details: in vivo, 1.5 h
Nucleic Acid [23] = experiment: Ratio of drug uptake from hippocampus to cerebellum in CD-1 mouse after 90 mins; assay type: ADME, nucleic-acid assay; details: 1.5 h
Brain = experiment: Drug uptake in CD-1 mouse other brain regions at 0.07 mCi, iv after 90 mins in presence of 3-(1,4-Diazabicyclo[3.2.2]nonan-4-yl)dibenzo[b,d]-thiophene 5,5-dioxide; assay type: ADME, organism-based; details: in vivo, 1.5 h
Method in brief: (§5)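 Male CD-1 mice. [18F]tracer (0.07 mCi, SA 11000 mCi/µmol, i.v.) co-injected with α7 antagonist blocker at 0.001, 0.0045 or 0.014 mg/kg, handled as in the dose-escalation blockade. Brain regions harvested at 90 min and gamma-counted. %ID/g, mean ± SD, n=3; ANOVA versus controls.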

Cerebellum [24] = experiment: Drug uptake in CD-1 mouse cerebellum at 0.07 mCi, iv after 90 mins in presence of 3-(1,4-Diazabicyclo[3.2.2]nonan-4-yl)-6-fluorodibenzo[b,d]thiophene 5,5-Dioxide; assay type: ADME, organism-based; details: in vivo, 1.5 h
Method in brief: (§6)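 Male CD-1 mice, n=3. [18F] radiotracer (70 µCi, 0.2 mL) given i.v. together with unlabeled blocker in saline pH 5.5. Brain regions dissected at 90 min, gamma counted, expressed as %ID/g.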

Cerebellum [25] = experiment: Drug uptake in CD-1 mouse cerebellum at 70 uCi, iv followed by compound washout by gamma-counting analysis; assay type: ADME, organism-based; details: in vivo; method in brief: as §2
Cerebellum [26] = experiment: Drug uptake in CD-1 mouse cerebellum at 0.07 mCi, iv after 90 mins in presence of 7-(1,4-Diazabicyclo[3.2.2]nonan-4-yl)-2-fluorodibenzo[b,d]-thiophene 5,5-Dioxide; assay type: ADME, organism-based; details: in vivo, 1.5 h; method in brief: as §6
[27] = Drug uptake in CD-1 mouse superior and inferior colliculus at 0.07 mCi, iv after 90 mins in presence of 3-(1,4-Diazabicyclo[3.2.2]nonan-4-yl)dibenzo[b,d]-thiophene 5,5-dioxide; assay type: ADME, organism-based; details: in vivo, 1.5 h; method in brief: as §5
Nucleic Acid [28] = experiment: Ratio of drug uptake from superior and inferior colliculus to cerebellum in CD-1 mouse after 90 mins; assay type: ADME, nucleic-acid assay; details: 1.5 h; method in brief: as §1
[29] = target: T1, Neuronal acetylcholine receptor subunit alpha-7; experiment: Displacement of [3H]MLA from rat alpha7 nAChR

O=S1(=O)c2cc(N3CCN4CCC3CC4)ccc2-c2cccc(F)c21
Ratio Ki [1]: 1370 | Ratio Ki [2]: 561

O=S1(=O)c2ccccc2-c2c(N3CCN4CCC3CC4)ccc(F)c21
Ratio Ki [1]: 210

[125I]c1occc1-c1cnc2c(c1)CC1(CN3CCC1CC3)O2 (stereo unspecified)
Ratio (Nucleic Acid [3]): 0.6

[11CH3]c1ccc(OC(=O)N2CCN3CCC2CC3)cc1
Ratio [4]: 0.6 | Ki [5]: 46 nM

[11CH3]N1CC2CN(c3ccc(-c4ccc5[nH]ccc5c4)nn3)CC2C1 (stereo unspecified)
Ratio (Nucleic Acid [6]): 0.5 | Ki [7]: 0.24 nM

O=S1(=O)c2ccccc2-c2ccc(N3CCN4CCC3CC4)c(F)c21
Ratio Ki [1]: 66

[11CH3]N1CC2CN(c3ccc(-c4ccccc4)nn3)CC2C1 (stereo unspecified)
Ki [8]: 10.8 nM | Ratio [4]: 0.2

O=S1(=O)c2ccc(I)cc2-c2ccc(N3CCN4CCC3CC4)cc21
Ratio Ki [1]: 63

[11CH3]n1cccc1-c1nnc(N2CCN3CCC2CC3)o1
Ki [9]: 2.2 nM | Ki [10]: 20.4 nM | Ratio (Nucleic Acid [11]): 1

[18F]c1ccc(-c2nnc(N3CCN4CCC3CC4)o2)cc1
Ratio [4]: 0.4 | Ratio (Nucleic Acid [12]): 0.8 | Ki [10]: 38 nM | Ki [7]: 11.6 nM

O=[11C](Nc1ccc(Br)cc1)OC1CN2CCC1CC2 (stereo unspecified)
Ratio [4]: 0.3

O=S1(=O)c2ccc([18F])cc2-c2ccc(N3CCN4CCC3CC4)cc21
Ratio (Cerebellum [13]): 4.5 | Drug uptake [14]: Active | Drug uptake (Striatum): Active | Drug uptake [15]: Active | Activity (Mus musculus [16]): Non-toxic | Drug uptake (Hippocampus [17]): Not Active | Drug uptake (Thalamus): Active | Activity (Mus musculus [18]): Non-toxic | Drug uptake (Cerebellum [19]): 80% | Drug uptake (Hippocampus [20]): Active | Ratio (Nucleic Acid [21]): 2 | Drug uptake (Cerebellum [22]): Not Active | Ratio (Nucleic Acid [23]): 3.1 | Drug uptake (Brain): Not Active | Drug uptake (Cerebellum [24]): Active | Drug uptake (Cerebellum [25]): Active | Drug uptake (Cerebellum [26]): Active | Drug uptake [27]: Not Active | Ratio (Nucleic Acid [28]): 2

CN1C[C@H]2CN(c3ccc4c(c3)C(=O)c3cc(N5C[C@@H]6CN([11CH3])[C@@H]6C5)ccc3-4)C[C@H]21
Ki [7]: 0.092 nM

[11CH3]N1CC2CN(c3ccc4oc5ccccc5c(=O)c4c3)CC2C1 (stereo unspecified)
Ki [29]: 11 nM

O=S1(=O)c2ccc(F)cc2-c2ccc(N3CCN4CCC3CC4)cc21
Ratio Ki [1]: 663 | Ratio Ki [2]: 378

[18F]c1ccccc1-c1cnc2c(c1)CC1(CN3CCC1CC3)O2 (stereo unspecified)
Ratio [4]: 0.8 | Ki [10]: 3.3 nM | Ki [29]: 0.2 nM
